Assay results: ChEMBL document CHEMBL3872222, “Synthesis of novel curcuminoids accommodating a central β-enaminone motif and their impact on cell growth and oxidative stress” (Eur J Med Chem, 2016)
In brackets after ≈: the same amount, converted by molar mass.

How the values were obtained:
[1] = Solubility of the compound in serum-free DMEM assessed as compound concentration required for crystal formation measured after 1 day by microscopic analysis; type: physicochemical; conditions: 24 h
Summary of the method: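 Compound at 0, 0.5, 1, 5, 10, 25 and 50 μM in serum-free DMEM incubated 1 day at 37 °C, 10% CO2, then examined for crystal formation.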

[2] = Antioxidant activity assessed as inhibition of DPPH radical activity at 1 uM measured after 30 mins under dark conditions by spectrophotometric analysis relative to control; type: functional
[3] = Growth inhibition of CHOK1 cells assessed as mitochondrial activity measured after 72 hrs by MTT assay; type: functional, cell-based; conditions: Cricetulus griseus, CHO-K1, 72 h
Summary of the method: (§1)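 Seeded 20000 cells/well in DMEM+glutamax, NEAA, P/S, FBS; after 1 day treated 1, 5, 10, 25 μM in serum-free medium (DMSO under 0.1%) for 3 days. MTT (5 mg/ml in PBS) 2 h at 37 °C, 10% CO2 in dark; formazan dissolved in DMSO, absorbance 570 nm; triplicate; IC50 derived.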

[4] = Antioxidant activity assessed as trolox equivalent of ferric ion reducing activity using Fe3+-TPTZ by measuring Fe2+-TPTZ formation after 4 mins by UV-vis spectrophotometry based FRAP assay; type: functional
Summary of the method: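 FRAP reagent: 300 mM acetate buffer, 10 mM TPTZ in ethanol and 20 mM FeCl3 (in dilute HCl) combined 10:1:1, TPTZ and iron freshly made. Sample mixed 1:9 with reagent; absorbance 593 nm after 4 min. Expressed as trolox equivalents per μM from slope of linear plot versus analog concentration.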

[5] = Growth inhibition of CHOK1 cells measured after 72 hrs by SRB assay; type: functional, cell-based; conditions: Cricetulus griseus, CHO-K1, 72 h
Summary of the method: (§2)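 20000 cells/well treated after 1 day at 1, 5, 10, 25 μM, serum-free, for 3 days. Fixed with 50% TCA 1 h at 4 °C, stained 30 min with 0.4% sulforhodamine B in 1% acetic acid, rinsed with 1% acetic acid, dye dissolved in 10 mM Tris, absorbance 490 nm; triplicate; IC50 derived.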

[6] = Growth inhibition of human HT-29 cells measured after 72 hrs by SRB assay; type: functional, cell-based; conditions: HT-29, 72 h; summary of the method: as §2
[7] = Growth inhibition of undifferentiated human Caco2 cells assessed as mitochondrial activity measured after 72 hrs by MTT assay; type: functional, cell-based; conditions: Caco-2, 72 h; summary of the method: as §1
[8] = Growth inhibition of undifferentiated human Caco2 cells measured after 72 hrs by SRB assay; type: functional, cell-based; conditions: Caco-2, 72 h; summary of the method: as §2
[9] = Growth inhibition of differentiated human Caco2 cells assessed as mitochondrial activity measured after 72 hrs by MTT assay; type: cell-based; conditions: Caco-2, 72 h; summary of the method: as §1
[10] = Growth inhibition of differentiated human Caco2 cells measured after 72 hrs by SRB assay; type: cell-based; conditions: Caco-2, 72 h; summary of the method: as §2
[11] = Growth inhibition of human HT-29 cells assessed as mitochondrial activity measured after 72 hrs by MTT assay; type: functional, cell-based; conditions: HT-29, 72 h; summary of the method: as §1
[12] = Growth inhibition of human EAhy926 cells assessed as mitochondrial activity measured after 72 hrs by MTT assay; type: cell-based; conditions: EA.hy 926, 72 h; summary of the method: as §1
[13] = Growth inhibition of human EAhy926 cells measured after 72 hrs by SRB assay; type: cell-based; conditions: EA.hy 926, 72 h; summary of the method: as §2
EA.hy 926 [14] = experiment: Effect on oxidative stress in human EAhy926 cells assessed as intracellular ROS level at 1 uM after overnight incubation by DCFH-DA staining based fluorescence assay relative to control; type: functional
Summary of the method: (§3)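 Cells grown in DMEM+glutamax, 1% NEAA, 1% P/S, 10% FBS; seeded 20000/well, treated at confluency overnight in serum-free medium, DMSO under 0.1% final. Loaded with 20 μM DCFH-DA 30 min at 37 °C, 10% CO2; washed, phenol red-free medium 1 h, then serum-free medium; fluorescence ex 485/em 535 nm. Percent of untreated; two-tailed unequal-variance t-test, n≥6.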

CHO [15] = experiment: Effect on oxidative stress in CHO cells assessed as intracellular ROS level at 1 uM after overnight incubation by DCFH-DA staining based fluorescence assay relative to control; type: functional, Cricetulus griseus; summary of the method: as §3
CHO [16] = experiment: Effect on oxidative stress in CHO cells assessed as intracellular ROS level at 10 uM after overnight incubation by DCFH-DA staining based fluorescence assay relative to control; type: functional, Cricetulus griseus; summary of the method: as §3
Caco-2 [17] = experiment: Effect on oxidative stress in undifferentiated human Caco2 cells assessed as intracellular ROS level at 1 uM after overnight incubation by DCFH-DA staining based fluorescence assay relative to control; type: functional; summary of the method: as §3
Caco-2 [18] = experiment: Effect on oxidative stress in undifferentiated human Caco2 cells assessed as intracellular ROS level at 10 uM after overnight incubation by DCFH-DA staining based fluorescence assay relative to control; type: functional; summary of the method: as §3
HT-29 [19] = experiment: Effect on oxidative stress in human HT-29 cells assessed as intracellular ROS level at 1 uM after overnight incubation by DCFH-DA staining based fluorescence assay relative to control; type: functional; summary of the method: as §3
HT-29 [20] = experiment: Effect on oxidative stress in human HT-29 cells assessed as intracellular ROS level at 10 uM after overnight incubation by DCFH-DA staining based fluorescence assay relative to control; type: functional; summary of the method: as §3
EA.hy 926 [21] = experiment: Effect on oxidative stress in human EAhy926 cells assessed as intracellular ROS level at 10 uM after overnight incubation by DCFH-DA staining based fluorescence assay relative to control; type: functional; summary of the method: as §3

SMILES	solubility [1] [µM]	inhibition [2] [%]	IC50 [3] [µM]	Activity [4] [µMequiv/µM]	IC50 [5] [µM]	IC50 [6] [µM]	IC50 [7] [µM]	IC50 [8] [µM]	IC50 [9] [µM]	IC50 [10] [µM]	IC50 [11] [µM]	IC50 [12] [µM]	IC50 [13] [µM]	Activity (EA.hy 926 [14]) [%]	Activity (CHO [15]) [%]	Activity (CHO [16]) [%]	Activity (Caco-2 [17]) [%]	Activity (Caco-2 [18]) [%]	Activity (HT-29 [19]) [%]	Activity (HT-29 [20]) [%]	other results
COc1cc(/C=C/C(=O)/C=C(/C=C/c2ccc(OC(C)=O)c(OC)c2)NCC(C)C)ccc1OC(C)=O	5 (≈ 2.54 µg/mL)	0	> 25	0.04	> 25	> 25	> 25	> 25	> 25	> 25	> 25	> 25	> 25	104	111	111	96	77	95	96	Activity (EA.hy 926 [21]): 240%
CCC(C)NC(=C\C(=O)/C=C/c1ccc(O)cc1)/C=C/c1ccc(O)cc1 (stereo not given)	25 (≈ 9.09 µg/mL)	0.03	13.1	0.18	15.1	15.6	9.4	5.8	> 25	> 25	13	22	> 25	99	104	111	102	102	76	76	Activity (EA.hy 926 [21]): 414%
CCC(C)NC(=C\C(=O)/C=C/c1ccc(OC(C)=O)c(OC)c1)/C=C/c1ccc(OC(C)=O)c(OC)c1 (stereo not given)	5 (≈ 2.54 µg/mL)	0	> 25	0	> 25	> 25	> 25	24	> 25	> 25	> 25	> 25	> 25	68	88	92	95	86	92	89	Activity (EA.hy 926 [21]): 105%
O=C(/C=C/c1ccc(O)cc1)CC(=O)/C=C/c1ccc(O)cc1 [BISDEMETHOXYCURCUMIN]	25 (≈ 7.71 µg/mL)	0.02	> 25	0.28	> 25	> 25	> 25	> 25	> 25	> 25	> 25	> 25	> 25	92	101	105	98	83	75	69	Activity (EA.hy 926 [21]): 103%
COc1cc(/C=C/C(=O)CC(=O)/C=C/c2ccc(OC(C)=O)c(OC)c2)ccc1OC(C)=O	0.5 (≈ 0.226 µg/mL)	0	> 25	0.03	> 25	> 25	> 25	> 25	> 25	> 25	> 25	> 25	> 25	114	128	112	93	90	79	76	Activity (EA.hy 926 [21]): 189%
